# Test results: ChEMBL document CHEMBL5149972, “Novel Antimalarial Tetrazoles and Amides Active against the Hemoglobin Degradation Pathway in Plasmodium falciparum” (J Med Chem, 2021)
# pEC50, pIC50: −log10 of the molar value.
# How the values were obtained:
# Plasmodium falciparum [1] = assay: Antiplasmodial activity against asexual blood stage Plasmodium falciparum 3D7 infected in human RBC assessed as parasite growth inhibition incubated for 72 hrs by SYBR Green dye based fluorescence assay; type: functional, organism-based; conditions: Plasmodium falciparum, 3D7, Erythrocyte, 72 h
# In short: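 Blood-stage cultures at 2% hematocrit, human O+ RBCs, RPMI 1640 + 25 mM HEPES, 0.5% Albumax-I, 23 mM bicarbonate, 92 μM hypoxanthine. Start at 0.5% parasitemia; 72 h at 37°C, 5% CO₂; freeze-thaw, then SYBR Green in saponin/Triton lysis buffer, 4 h RT dark; fluorescence ex 485/em 535 nm. 10-point curves, technical duplicates or triplicates, final 0.5% DMSO; four-parameter fit gives EC₅₀; mean ± std dev of biological replicates.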
# Plasmodium falciparum [2] = assay: (§1) Antiplasmodial activity against Rac-N-(Pyridin-3-yl(1-(o-tolyl)-1H-tetrazol-5-yl)methyl)-N-(3-(trifluoromethyl)benzyl)Cyclopropanamine resistant Plasmodium falciparum 3D7 clone F1-B6 ring-stage parasite assessed as parasite growth inhibition incubated for 72 hrs by SYBR Green and MitoTracker Deep Red FM dye based flow cytometry; type: functional, organism-based
# In short: (§2)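 Clonal 3D7-A10 lines recovered after single-step selection; ring stages at 0.2% parasitemia, 1% hematocrit in RPMI-1640 with 0.5% Albumax. 72 h exposure to a 10-point 2-fold dilution series in duplicate with DMSO controls, final DMSO <0.5%. Survival read by flow cytometry, SYBR Green as nuclear stain and MitoTracker Deep Red FM as vital dye. EC₅₀ and EC₉₀ reported with fold shift relative to parental 3D7-A10.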
# [3] = Kinetic solubility of compound in PBS at pH 6.5 by HPLC analysis; type: physicochemical; conditions: read-out: Kinetic_solubility
# Plasmodium falciparum [4] = assay: Antiplasmodial activity against Plasmodium falciparum NF54 infected in human RBC assessed as parasite growth inhibition incubated for 72 hrs by SYBR Green dye based fluorescence assay; type: functional, organism-based; conditions: NF54, Erythrocyte
# Plasmodium falciparum [5] = assay: Antiplasmodial activity against lab-derived MMV390048 resistant Plasmodium falciparum Dd2-Pfpi4K mutant infected in human RBC assessed as parasite growth inhibition incubated for 72 hrs by SYBR Green dye based fluorescence assay; type: functional, organism-based; conditions: Erythrocyte
# Plasmodium falciparum [6] = assay: Antiplasmodial activity against chloroquine and pyrimethamine resistant Plasmodium falciparum Dd2 infected in human RBC assessed as parasite growth inhibition incubated for 72 hrs by SYBR Green dye based fluorescence assay; type: functional, organism-based; conditions: Dd2, Erythrocyte
# In short: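 O+ human RBCs at 2% hematocrit and 0.5% starting parasitemia, in RPMI 1640 with 25 mM HEPES, 0.5% Albumax-I, bicarbonate and hypoxanthine. Serial dilutions in triplicate, 0.5% DMSO final, 72 h at 37°C, 5% CO2. Frozen at −80°C, lysed with SYBR Green in saponin/Triton buffer for 4 h in the dark. Ex 485/em 535 nm. EC50 from four-parameter fit; biphasic fit where curves were biphasic.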
# Plasmodium falciparum [7] = assay: Antiplasmodial activity against Plasmodium falciparum mature stage V gametocyte assessed as inhibition of male gametocyte formation by luciferase reporter assay; type: functional, organism-based
# Hemozoin = assay: Inhibition of Beta-hematin assessed as bis-pyridyl-Fe(III)PPIX complex formation incubated for 5 hrs by NP40 detergent-mediated colorimetric assay
# Plasmodium falciparum [8] = assay: as §1, with “A10” for “F1-B6”; type: functional, organism-based
# In short: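 Resistant clonal lines were tested as ring stages at 0.2% parasitemia and 1% hematocrit in RPMI-1640 with 0.5% Albumax. A 10-point 2-fold dilution series was run in duplicate with DMSO controls, final DMSO <0.5%, for 72 h. Survival was read by flow cytometry with SYBR Green as nuclear stain and MitoTracker Deep Red as vital dye. EC50 and EC90 were derived.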
# Plasmodium falciparum [9] = assay: Antiplasmodial activity against chloroquine, atovaquone and pyrimethamine resistant Plasmodium falciparum TM90C2B infected in human RBC assessed as parasite growth inhibition incubated for 72 hrs by SYBR Green dye based fluorescence assay; type: functional, organism-based; conditions: Erythrocyte
# [10] = Inhibition of hemozoin formation in sorbitol-synchronized early ring stage plasmodium falciparum NF54 trophozoites assessed as fold increase in free heme-Fe level at 3 times EC50 incubated for 32 hrs by flow cytometry analysis; type: functional
# In short: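 Trophozoites were saponin-released (0.05%), PBS-washed, counted by flow cytometry, then hypotonically lysed and sonicated. Heme was fractionated with HEPES, SDS, pyridine and NaOH and read as Fe(III)heme–pyridine absorbance against a heme standard curve (fg/cell). Three biological replicates; Student's t-test.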
# Plasmodium falciparum [11] = assay: Antiplasmodial activity against lab-derived KAF156 resistant Plasmodium falciparum Dd2-Pfcarl mutant infected in human RBC assessed as parasite growth inhibition incubated for 72 hrs by SYBR Green dye based fluorescence assay; type: functional, organism-based; conditions: Erythrocyte
# [12] = Kinetic solubility of compound in PBS at pH 2 by HPLC analysis; type: physicochemical; conditions: read-out: Kinetic_solubility
# Plasmodium falciparum [13] = assay: Antiplasmodial activity against piperaquine and pyrimethamine resistant Plasmodium falciparum RF12 infected in human RBC assessed as parasite growth inhibition incubated for 72 hrs by SYBR Green dye based fluorescence assay; type: functional, organism-based; conditions: RF12, Erythrocyte
# Plasmodium falciparum [14] = assay: Antiplasmodial activity against chloroquine resistant Plasmodium falciparum Dd2-Dd2 mutant replaced with recombinant Dd2 sequence at endogenous pfcrt Dd2 locus infected in human RBC assessed as parasite growth inhibition incubated for 72 hrs by SYBR Green dye based fluorescence assay; type: functional, organism-based; conditions: Erythrocyte
# In short: (§3)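 Gene-edited Dd2 lines with the endogenous pfcrt locus replaced by zinc-finger nuclease editing. Concentration-response curves run with technical duplicates at each concentration; values are the average of two biological replicates, with std dev given where more replicates were collected.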
# Plasmodium berghei = assay: Antiplasmodial activity against liver stage Plasmodium berghei ANKA expressing GFP-Luc-SMCO infected in human HepG2-A16-CD81EGFP cells assessed as reduction in liver-stage development of luciferase-expressing parasite by luciferase reporter gene based bioluminescence assay; type: functional, organism-based
# In short: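 Pb-Luc (P. berghei ANKA-GFP-Luc-SMCON) sporozoites infect HepG2-A16-CD81EGFP cells in phenol red-free DMEM with 5% FBS, glutamine, penicillin/streptomycin; compounds scored for blocking liver-stage development by luciferase signal.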
# Plasmodium falciparum [15] = assay: Antiplasmodial activity against chloroquine and pyrimethamine resistant Plasmodium falciparum 7G8 infected in human RBC assessed as parasite growth inhibition incubated for 72 hrs by SYBR Green dye based fluorescence assay; type: functional, organism-based; conditions: 7G8, Erythrocyte
# Plasmodium falciparum [16] = assay: Antiplasmodial activity against lab-derived DSM265 resistant Plasmodium falciparum Dd2-PfDHODH mutant infected in human RBC assessed as parasite growth inhibition incubated for 72 hrs by SYBR Green dye based fluorescence assay; type: functional, organism-based; conditions: Erythrocyte
# Plasmodium falciparum [17] = assay: Antiplasmodial activity against Plasmodium falciparum mature stage V gametocyte assessed as inhibition of female gametocyte formation by luciferase reporter assay; type: functional, organism-based
# Plasmodium falciparum [18] = assay: as §1, with “F2-A10” for “F1-B6”; type: functional, organism-based; in short: as §2
# Plasmodium falciparum [19] = assay: Antiplasmodial activity against lab-derived ELQ300 resistant Plasmodium falciparum Dd2-PfCytB mutant infected in human RBC assessed as parasite growth inhibition incubated for 72 hrs by SYBR Green dye based fluorescence assay; type: functional, organism-based; conditions: Erythrocyte
# Plasmodium falciparum [20] = assay: Antiplasmodial activity against chloroquine resistant Plasmodium falciparum Dd2-GC03 mutant replaced with 3D7 pfcrt sequence at endogenous pfcrt Dd2 locus infected in human RBC assessed as parasite growth inhibition incubated for 72 hrs by SYBR Green dye based fluorescence assay; type: functional, organism-based; conditions: Erythrocyte; in short: as §3
compound,measurement,setting,value
Cc1ccccc1-n1nnnc1C(c1cccnc1)N(Cc1cccc(C(F)(F)F)c1)C1CC1 (racemic),pEC50,Plasmodium falciparum [1],6.42
same,pEC50,"Plasmodium falciparum [2]; 3D7 clone F1-B6, 72 h",6.26
same,EC90,"Plasmodium falciparum [2]; 3D7 clone F1-B6, time 72 hrs",1.1 µM
same,solubility kinetic,[3],1.5 µg/mL
same,pEC50,Plasmodium falciparum [4],6.32
same,pEC50,Plasmodium falciparum [5],6.12
same,pEC50,Plasmodium falciparum [6],6.27
same,pEC50,Plasmodium falciparum [7],< 4.60
same,pIC50,Hemozoin,4.12
same,pEC50,"Plasmodium falciparum [8]; 3D7 clone A10, 72 h",6.52
same,EC90,"Plasmodium falciparum [8]; 3D7 clone A10, time 72 hrs",0.59 µM
same,pEC50,Plasmodium falciparum [9],6.34
same,fold change (FC),[10],6
same,pEC50,Plasmodium falciparum [11],6.19
same,solubility kinetic,[12],12 µg/mL
same,pEC50,Plasmodium falciparum [13],6.21
same,pEC50,Plasmodium falciparum [14],6.35
same,pEC50,Plasmodium berghei,5.14
same,pEC50,Plasmodium falciparum [15],6.74
same,pEC50,Plasmodium falciparum [16],6.10
same,pEC50,Plasmodium falciparum [17],< 4.60
same,pEC50,"Plasmodium falciparum [18]; 3D7 clone F2-A10, 72 h",6.08
same,EC90,"Plasmodium falciparum [18]; 3D7 clone F2-A10, time 72 hrs",1.5 µM
same,pEC50,Plasmodium falciparum [19],6.07
same,pEC50,Plasmodium falciparum [20],6.05
